ChEMBL document CHEMBL1629583, “Establishment of in vitro susceptibility testing methodologies and comparative activities of piperacillin in combination with the penem {beta}-lactamase inhibitor BLI-489” (2009)
Values after ≈ are worked out from the molar mass of the structure shown.

Assays:
Type in all cases: functional
Burkholderia cepacia = test: Antimicrobial activity against Burkholderia cepacia clinical isolate after 18 to 22 hrs by broth microdilution method in presence of beta-lactamase inhibitor BLI-489
Summary of the method: (§1)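 CLSI broth microdilution in Mueller-Hinton II broth. Piperacillin serial dilutions were combined with BLI-489 held constant at 4 μg/ml. Inoculum was 10^5 CFU/ml. Plates were incubated 18 to 22 h at 35°C in ambient air. MIC was the lowest concentration completely inhibiting growth seen by the unaided eye. Piperacillin-tazobactam interpretive criteria were applied.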

Streptococcus pneumoniae = test: Antimicrobial activity against penicillin-susceptible Streptococcus pneumoniae clinical isolate after 18 to 22 hrs by broth microdilution method in presence of beta-lactamase inhibitor Tazobactam
Summary of the method: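 Broth microdilution per CLSI in Mueller-Hinton II broth supplemented with 5% lysed horse blood, using serial dilutions of piperacillin-tazobactam. Inoculum was 10^5 CFU/ml. Incubation was 18 to 22 h at 35°C in ambient air. MIC was the lowest concentration with no growth visible to the unaided eye.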

Moraxella catarrhalis = test: Antimicrobial activity against Moraxella catarrhalis clinical isolate after 18 to 22 hrs by broth microdilution method
Enterococcus hirae = test: Antimicrobial activity against Enterococcus hirae clinical isolate after 18 to 22 hrs by broth microdilution method
Klebsiella oxytoca = test: Antimicrobial activity against Klebsiella oxytoca clinical isolate after 18 to 22 hrs by broth microdilution method in presence of beta-lactamase inhibitor Tazobactam
Summary of the method: (§2)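 Piperacillin-tazobactam was tested by CLSI broth microdilution in Mueller-Hinton II broth against clinical isolates. Inoculum was 10^5 CFU/ml, with 18 to 22 h incubation at 35°C in ambient air. MIC was read as the lowest concentration completely inhibiting visible growth.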

Enterococcus faecalis = test: Antimicrobial activity against Enterococcus faecalis clinical isolate after 18 to 22 hrs by broth microdilution method
Enterococcus faecium = test: Antimicrobial activity against vancomycin-resistant Enterococcus faecium clinical isolate after 18 to 22 hrs by broth microdilution method
Proteus vulgaris = test: Antimicrobial activity against Proteus vulgaris clinical isolate after 18 to 22 hrs by broth microdilution method
Acinetobacter lwoffii [1] = test: Antimicrobial activity against Acinetobacter lwoffii clinical isolate after 18 to 22 hrs by broth microdilution method in presence of beta-lactamase inhibitor Tazobactam
Summary of the method: (§3)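 Piperacillin-tazobactam was tested on recent clinical isolates by CLSI broth microdilution in Mueller-Hinton II broth, with tazobactam at constant 4 μg/ml. Wells held 10^5 CFU/ml and were incubated 18 to 22 h at 35°C in ambient air. MIC was the lowest concentration with no growth visible to the unaided eye.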

Staphylococcus aureus = test: Antimicrobial activity against methicillin-resistant Staphylococcus aureus clinical isolate after 18 to 22 hrs by broth microdilution method
Haemophilus influenzae [2] = test: Antimicrobial activity against beta-lactamase-producing Haemophilus influenzae clinical isolate after 18 to 22 hrs by broth microdilution method in presence of beta-lactamase inhibitor Tazobactam
Summary of the method: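 […] was used for CLSI broth microdilution with piperacillin-tazobactam. Inoculum was 10^5 CFU/ml, incubated 18 to 22 h at 35°C in ambient air. MIC was the lowest concentration with no growth visible to the unaided eye.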

Bacteroides fragilis = test: Antimicrobial activity against Bacteroides fragilis clinical isolate after 18 to 22 hrs by broth microdilution method in presence of beta-lactamase inhibitor BLI-489
Haemophilus influenzae [3] = test: Antimicrobial activity against beta-lactamase-negative Haemophilus influenzae clinical isolate after 18 to 22 hrs by broth microdilution method in presence of beta-lactamase inhibitor BLI-489
Summary of the method: (§4)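 Haemophilus isolates were tested in Haemophilus test medium by CLSI broth microdilution. Serial piperacillin dilutions carried BLI-489 fixed at 4 μg/ml. Inoculum was 10^5 CFU/ml, incubated 18 to 22 h at 35°C in ambient air. MIC was the lowest concentration completely inhibiting growth by eye.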

[4] = tested on: Staphylococcus epidermidis; test: Antimicrobial activity against methicillin-resistant Staphylococcus epidermidis clinical isolate after 18 to 22 hrs by broth microdilution method
Citrobacter freundii [5] = test: Antimicrobial activity against Citrobacter freundii clinical isolate after 18 to 22 hrs by broth microdilution method in presence of beta-lactamase inhibitor BLI-489; summary of the method: as §1
[6] = tested on: Acinetobacter haemolyticus; test: Antimicrobial activity against Acinetobacter haemolyticus clinical isolate after 18 to 22 hrs by broth microdilution method
Acinetobacter lwoffii [7] = test: Antimicrobial activity against Acinetobacter lwoffii clinical isolate after 18 to 22 hrs by broth microdilution method
Enterococcus avium [8] = test: Antimicrobial activity against Enterococcus avium clinical isolate after 18 to 22 hrs by broth microdilution method in presence of beta-lactamase inhibitor Tazobactam; summary of the method: as §3
Enterobacter cloacae = test: Antimicrobial activity against AmpC beta-lactamase-producing Enterobacter cloacae clinical isolate after 18 to 22 hrs by broth microdilution method
Klebsiella aerogenes = test: Antimicrobial activity against AmpC beta-lactamase-producing Enterobacter aerogenes clinical isolate after 18 to 22 hrs by broth microdilution method
Enterococcus avium [9] = test: Antimicrobial activity against Enterococcus avium clinical isolate after 18 to 22 hrs by broth microdilution method in presence of beta-lactamase inhibitor BLI-489; summary of the method: as §1
[10] = tested on: Haemophilus parainfluenzae; test: Antimicrobial activity against Haemophilus parainfluenzae clinical isolate after 18 to 22 hrs by broth microdilution method
Haemophilus influenzae [11] = test: Antimicrobial activity against beta-lactamase-negative Haemophilus influenzae clinical isolate after 18 to 22 hrs by broth microdilution method
Enterococcus gallinarum = test: Antimicrobial activity against Enterococcus gallinarum clinical isolate after 18 to 22 hrs by broth microdilution method
Citrobacter freundii [12] = test: Antimicrobial activity against Citrobacter freundii clinical isolate after 18 to 22 hrs by broth microdilution method in presence of beta-lactamase inhibitor Tazobactam; summary of the method: as §3
Klebsiella pneumoniae = test: Antimicrobial activity against Klebsiella pneumoniae clinical isolate after 18 to 22 hrs by broth microdilution method in presence of beta-lactamase inhibitor Tazobactam; summary of the method: as §2
Haemophilus influenzae [13] = test: Antimicrobial activity against beta-lactamase-producing Haemophilus influenzae clinical isolate after 18 to 22 hrs by broth microdilution method in presence of beta-lactamase inhibitor BLI-489; summary of the method: as §4
Acinetobacter baumannii = test: Antimicrobial activity against Acinetobacter baumannii clinical isolate after 18 to 22 hrs by broth microdilution method

## CCN1CCN(C(=O)N[C@@H](C(=O)N[C@@H]2C(=O)N3[C@@H]2SC(C)(C)[C@@H]3C(=O)O)c2ccccc2)C(=O)C1=O [PIPERACILLIN]
Burkholderia cepacia
  MIC50: 1 µg/mL
  MIC90: 2 µg/mL
Streptococcus pneumoniae
  MIC50: 0.008 µg/mL
  MIC90: 0.015 µg/mL
Moraxella catarrhalis
  MIC50: 0.25 µg/mL (≈ 0.483 µM)
  MIC90: 8 µg/mL (≈ 15.5 µM)
Enterococcus hirae
  MIC50: 4 µg/mL (≈ 7.73 µM)
  MIC90: 16 µg/mL (≈ 30.9 µM)
Klebsiella oxytoca
  MIC50: 2 µg/mL
  MIC90: 8 µg/mL
Enterococcus faecalis
  MIC: 2 µg/mL (≈ 3.86 µM)
  MIC50: 2 µg/mL (≈ 3.86 µM)
  MIC90: 4 µg/mL (≈ 7.73 µM)
Enterococcus faecium
  MIC: > 128 µg/mL
  MIC50: > 128 µg/mL
Proteus vulgaris
  MIC50: 64 µg/mL (≈ 124 µM)
  MIC90: > 128 µg/mL
Acinetobacter lwoffii [1]
  MIC50: ≤ 0.12 µg/mL
  MIC90: 32 µg/mL
Staphylococcus aureus
  MIC50: > 128 µg/mL
Haemophilus influenzae [2]
  MIC50: 0.008 µg/mL
  MIC90: 0.03 µg/mL
Bacteroides fragilis
  MIC50: 0.25 µg/mL
  MIC90: 0.5 µg/mL
Haemophilus influenzae [3]
  MIC: ≤ 0.004 µg/mL
  MIC50: ≤ 0.004 µg/mL
  MIC90: 0.015 µg/mL
[4]
  MIC50: 8 µg/mL (≈ 15.5 µM)
  MIC90: 64 µg/mL (≈ 124 µM)
Citrobacter freundii [5]
  MIC50: 2 µg/mL
  MIC90: 16 µg/mL
[6]
  MIC50: 4 µg/mL (≈ 7.73 µM)
  MIC90: 128 µg/mL (≈ 247 µM)
Acinetobacter lwoffii [7]
  MIC50: 4 µg/mL (≈ 7.73 µM)
  MIC90: 128 µg/mL (≈ 247 µM)
Enterococcus avium [8]
  MIC50: 16 µg/mL
  MIC90: 64 µg/mL
Enterobacter cloacae
  MIC50: > 128 µg/mL
  MIC90: > 128 µg/mL
Klebsiella aerogenes
  MIC50: > 128 µg/mL
  MIC90: > 128 µg/mL
Enterococcus avium [9]
  MIC50: 8 µg/mL
  MIC90: 32 µg/mL
[10]
  MIC50: 0.06 µg/mL (≈ 0.116 µM)
  MIC90: 0.5 µg/mL (≈ 0.966 µM)
Haemophilus influenzae [11]
  MIC50: 0.015 µg/mL (≈ 0.029 µM)
  MIC90: 0.03 µg/mL (≈ 0.058 µM)
Enterococcus gallinarum
  MIC50: 4 µg/mL (≈ 7.73 µM)
  MIC90: 16 µg/mL (≈ 30.9 µM)
Citrobacter freundii [12]
  MIC50: 64 µg/mL
  MIC90: 128 µg/mL
Klebsiella pneumoniae
  MIC50: 2 µg/mL
  MIC90: 16 µg/mL
Haemophilus influenzae [13]
  MIC: ≤ 0.004 µg/mL
  MIC50: ≤ 0.004 µg/mL
  MIC90: ≤ 0.004 µg/mL
Acinetobacter baumannii
  MIC50: > 128 µg/mL
  MIC90: > 128 µg/mL

## C[C@H]1COc2c(N3CCN(C)CC3)c(F)cc3c(=O)c(C(=O)O)cn1c23.C[C@H]1COc2c(N3CCN(C)CC3)c(F)cc3c(=O)c(C(=O)O)cn1c23.O [LEVOFLOXACIN]
Moraxella catarrhalis
  MIC50: 0.03 µg/mL
  MIC90: 0.06 µg/mL
Enterococcus hirae
  MIC50: 1 µg/mL
  MIC90: 8 µg/mL
Enterococcus faecalis
  MIC50: 1 µg/mL
  MIC90: > 16 µg/mL
Enterococcus faecium
  MIC: > 16 µg/mL
  MIC50: > 16 µg/mL
Proteus vulgaris
  MIC: 0.03 µg/mL
  MIC50: 0.03 µg/mL
  MIC90: 0.12 µg/mL
Staphylococcus aureus
  MIC50: 4 µg/mL
  MIC90: > 16 µg/mL
[4]
  MIC50: 2 µg/mL
  MIC90: > 16 µg/mL
[6]
  MIC50: 0.12 µg/mL
  MIC90: 2 µg/mL
Acinetobacter lwoffii [7]
  MIC50: 0.12 µg/mL
  MIC90: 2 µg/mL
Enterobacter cloacae
  MIC50: 0.12 µg/mL
  MIC90: 8 µg/mL
Klebsiella aerogenes
  MIC50: 0.12 µg/mL
  MIC90: 8 µg/mL
[10]
  MIC: ≤ 0.015 µg/mL
  MIC50: ≤ 0.015 µg/mL
  MIC90: 0.06 µg/mL
Haemophilus influenzae [11]
  MIC: ≤ 0.015 µg/mL
  MIC50: ≤ 0.015 µg/mL
  MIC90: ≤ 0.015 µg/mL
Enterococcus gallinarum
  MIC50: 1 µg/mL
  MIC90: 8 µg/mL
Acinetobacter baumannii
  MIC50: 8 µg/mL
  MIC90: 16 µg/mL
